# OX1R antag-1: antagonists of human orexin 1 receptor (OX1R) | Orexin/Hypocretin receptor type 1 (Homo sapiens), O43613 | AID 485270, 2010 | inhibition, % at 6.6 µM | 1.8% of 330,000 active | OX1R-expressing cells, FRET antagonist read-out; in the data active means inhibition mostly above about 38%, no sharp cut-off; inactive means mostly below about 40%;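 further: 0% = agonist challenge alone and 100% = reference antagonist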
# GPR7 antagonist: GPR7 receptor antagonists, primary screen, cell-based, fluorescence, single concentration; AID 1861, 2009; 1.1% of 290,000 active; Neuropeptides B/W receptor type 1 (Homo sapiens), P48145; GPR7-expressing cells, fluorescence antagonist assay; inhibition, % at 4.4 µM; in the data active means inhibition above about 16%, passing the limit was not always enough;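 further: cells stimulated with the agonist NPW; 0% = agonist with vehicle and 100% = vehicle without agonist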
# Target sequence (P48145 whole entry, looked up): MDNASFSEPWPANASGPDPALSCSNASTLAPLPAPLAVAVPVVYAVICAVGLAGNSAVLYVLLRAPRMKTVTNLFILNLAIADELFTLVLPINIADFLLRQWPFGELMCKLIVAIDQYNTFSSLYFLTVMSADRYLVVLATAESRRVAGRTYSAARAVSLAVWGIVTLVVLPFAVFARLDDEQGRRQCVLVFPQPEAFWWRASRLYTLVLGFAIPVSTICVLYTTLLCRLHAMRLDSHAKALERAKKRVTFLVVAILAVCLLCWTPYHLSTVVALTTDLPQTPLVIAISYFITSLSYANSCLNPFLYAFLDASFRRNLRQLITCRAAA
# TAAR1 agonist: human TAAR1 agonists, primary screen, Fluo-8 calcium fluorescence, CHO RD-HGA16 cells; Trace amine-associated receptor 1 (Homo sapiens), Q96RJ0; vehicle wells 0%, saturating PEA agonist 100%; activation, % at 3 µM; 0.99% of 360,000 active; AID 624467, 2012;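 active means activation above the mean activation of all test compounds in the run plus 3 SD, cut at about 38% in these data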
#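 Signal – calcium-sensitive Fluo-8 signal, excitation 470-495, emission 515-575 nm · System – RD-HGA16 (CHO) cells co-expressing Gα16 and hTAAR1 · Incubation – 17-24 h seeding, 75 min 37 °C dye, 30 min RT · Compound dosing – 3 µM single concentration · Repeats – no replicates (n 1)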
# TAAR1 antag: human TAAR1 antagonists, primary screen, Fluo-8 calcium fluorescence, CHO RD-HGA16 cells. Trace amine-associated receptor 1 (Homo sapiens), Q96RJ0. antagonist. inhibition, % at 3 µM. 1.5% of 360,000 active. AID 624466, 2012;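 active means inhibition above a per-plate cutoff, the mean inhibition of test compounds on that plate plus 3 SD, cut at about 49% in these data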;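 further: 0% = DMSO plus EC80 beta-PEA response and 100% = DMSO alone without agonist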
#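 System: RD-HGA16 CHO cells with stable hTAAR1 and Gα16 | Probe or stimulus: EC80 β-phenethylamine stimulus | Dosing: 3 µM, single point | Times: Dye loading 75 min at 37 °C, then 30 min room temperature | Measured by: Fluo-8 calcium-sensitive fluorescence | Read-out basis: % inhibition of agonist calcium response | Replicates: n of 1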
# CHO parental Ca: ATP-evoked calcium signal inhibitors, parental CHO, primary screen, counter-screen for OX1R antagonist project, cell-based, fluorescence, Fluo-8 calcium dye; parental CHO-K1, ATP-induced calcium, Fluo-8 fluorescence; inhibition, % at 5.6 µM; 0.63% of 330,000 active;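 active means inhibition above that plate's mean sample inhibition plus 3 SD, cut at about 26% in these data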;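 further: 0% = ATP-challenged DMSO wells and 100% = DMSO wells without ATP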
#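 Test system: parental CHO cells; detection: calcium-sensitive Fluo-8 fluorescence; evaluation: percent inhibition of calcium signal; also added: ATP as calcium-mobilizing challenge; repeats: one well per compound; control set: ATP-challenged DMSO wells low, unchallenged DMSO wells high; compound: single nominal dose of 5.6 µM per compound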
# OX1R antag-2: OX1R (HCRTR1) antagonists, primary screen, fluorescence, CHO/OX1R cells, Fluo-8 calcium, orexin A. Orexin/Hypocretin receptor type 1 (Homo sapiens), O43613. Fluo-8 calcium fluorescence. inhibition, % at 5 µM. 0.43% of 330,000 active. AID 434989, 2010;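 active means inhibition above its plate's threshold, mean inhibition of all tested compounds on the plate plus 3 SD, cut at about 37% in these data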;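 further: 0% = orexin A challenge wells and 100% = SB-334867-A antagonist wells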
# The depositor's hits bear a star; · = no result shown. Sampled rows, rich in hits. Any-hit rate of the full collection: about 4.6%.
SMILES,OX1R antag-1,GPR7 antagonist,TAAR1 agonist,TAAR1 antag,CHO parental Ca,OX1R antag-2
CON(c1nc(N(C)C)nc(N(C)C)n1)S(=O)(=O)c1ccccc1Cl,30.9*,-6.7,-2.2,-0.9,-6.2,1.4
Cc1ccc2cccc(OCC(=O)N3CC(C)CC(C)C3)c2n1 (configuration not stated),15.7,17.2*,9.8,4.5,-10.3,-24.1
CCOC(=O)CCCNC(=O)COC(=O)c1cc(C)cc(C)c1,5.7,-16.6,5.8,4.9,-5.7,-27.2
Cc1cc(/C=C\c2ccc3cc(N(C)C)ccc3[n+]2C)c(C)n1-c1ccccc1,80.2*,·,·,·,54.0*,51.0*
COc1ccc(S(=O)(=O)N2CCCOC2CNC(=O)C(=O)NCCc2ccco2)cc1C (configuration not stated),69.6*,-6.0,2.0,-13.6,-2.8,8.9
CN(C)c1cccc(-c2csc(N3CCC(C(N)=O)CC3)n2)c1,3.5,·,-1.5,0.9,-11.4,-10.2
COc1ccc(N(C(=O)Cn2nnc3ccccc32)C(C(=O)NCc2ccco2)c2ccncc2)cc1 (configuration not stated),15.5,-17.4,-1.2,-5.4,-16.6,-27.7
O=C(O)Cn1c(O)c(C2=c3ccccc3=NC2=O)sc1=O,46.8*,2.4,-0.2,12.3,-3.2,-8.5
COc1ccc(C(=O)c2ccc([N+](=O)[O-])cc2)cc1S(=O)(=O)N1CCC(C(=O)O)CC1,53.0*,-6.4,0.6,-11.7,-4.4,-14.4
Cc1nc(SCc2nc3c(F)cccc3[nH]2)c2oc3ccccc3c2n1,32.3,·,16.6,2.8,-15.8,-11.2
CC(=O)NCC1COc2ccccc2O1 (configuration not stated),2.1,-12.8,3.6,8.6,-10.0,-16.0
O=C(COc1ncnc2ccccc12)NC1CCCC1,-0.5,·,-2.9,-8.6,-9.3,-8.0
Cc1cc(OCCCCCNCCO)cc(C)c1Cl,2.7,19.1*,11.4,4.3,-2.6,3.1
O=C(COc1ccc(F)cc1Cl)Nc1cccc(S(=O)(=O)N2CCCC2)c1,-1.1,·,4.3,14.0,29.5,46.7*
O=C(Nc1nc(-c2ccccc2Cl)cs1)c1cccnc1,15.2,-4.9,41.2*,8.5,-15.1,-13.7
COc1ccc(NC(=O)NC23CC4(C)CC(C)(CC(C)(C4)C2)C3)cc1,13.7,-6.6,10.6,4.1,-24.1,-26.2
COc1cccc(CN2CCN(C(=O)c3cc(-c4ccccn4)nc4ccc(Cl)cc34)CC2)c1,17.9,-14.5,6.0,31.4,-11.7,-22.4
CC1CCCN(S(=O)(=O)c2cc(C(=O)NCc3ccco3)ccc2Cl)C1 (configuration not stated),4.2,·,-1.8,1.2,-7.8,-14.6
O=C(Nc1ccc(Cl)c(Cl)c1)Oc1ccc(NC(=O)c2ccco2)cc1,31.9,2.6,22.8,34.8,42.1*,38.1
CCCCCCCn1c2c(c(=N)c3c1CCC3)CCCC2,·,62.2*,11.9,11.6,·,·
CC(C)n1c(=NC(=O)c2ccco2)c(C#N)cc2c(=O)n3ccccc3cc21,54.4*,-4.0,5.3,-9.0,-9.7,-23.8
O=C1c2ccccc2C(=O)N1c1ccc(S(=O)(=O)N2CCN(c3ccccc3)CC2)cc1,13.1,-6.2,4.0,6.0,4.3,-0.7
CCc1nnc(NC(=O)CSc2nnc(Cc3cc(=O)[nH]c(=O)[nH]3)n2-c2cccc(OC)c2)s1,11.8,17.1*,0.1,14.3,-1.9,-10.1
O=C(O)c1cc(N=Nc2c(O)ccc3ccccc23)cc(C(=O)O)c1,·,1.7,3.2,-6.6,·,·
COCCCNCCCOc1ccc(C(C)(C)c2ccccc2)cc1,5.1,1.5,29.6,-22.0,-8.6,-14.3
COc1cc(CNCCNC(=O)c2cccs2)cc(OC)c1OC,6.7,-4.8,14.9,-6.9,-9.1,-3.0
